Source: ChEMBL document CHEMBL1250479, “Biological diversity from a structurally diverse library: systematically scanning conformational space using a pyranose scaffold” (J Med Chem, 2010)
Values belong to the molecule of their own block, whether it stands above or below them.

Assays:
[1] = target: T1, Melanin-concentrating hormone receptor 1 (Homo sapiens, UniProt Q99705); assay: Displacement of [I125I]MCH from human MCH1 receptor expressed in CHO cells by scintillation counting; type: cell-based
Summary of the method: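 SPA competition on membranes of CHO cells stably expressing human MCH1, premixed with WGA-PVT beads (0.25 mg/well). Test compound was added at increasing concentrations with [125I]-MCH in HEPES pH 7.4 buffer containing CaCl2, MgCl2 and 0.2% BSA, incubated 2 h at room temperature, then scintillation-counted. Phe-(D)Tyr-MCH served as reference ligand; IC50 came from sigmoidal dose-response fits.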

[2] = target: T1, Melanin-concentrating hormone receptor 1; assay: Displacement of [I125I]MCH from human MCH1 receptor expressed in CHO cells (empty) by scintillation counting; conditions: 3 uM
[3] = target: Somatostatin receptor type 5 (Homo sapiens, UniProt P35346); assay: Displacement of [125I]iodotyrosyl from human SST5 receptor expressed in CHO cells; type: cell-based
Summary of the method: (§1)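 Membranes from CHO cells stably expressing cloned human sst1–5 were used at 2 µg protein/well (sst1), 0.2 (sst2) or 0.7 (sst3, sst4, sst5). After GF/B filtration, bound label was counted. Nonspecific binding used 1 µM SST28; Ki came from single-site fits with known Kd; tested once in duplicate.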

[4] = target: Somatostatin receptor type 1 (Homo sapiens, UniProt P30872); assay: Displacement of [125I]iodotyrosyl from human SST1 receptor expressed in CHO cells; type: cell-based; summary of the method: as §1
[5] = target: Somatostatin receptor type 2 (Homo sapiens, UniProt P30874); assay: Displacement of [125I]iodotyrosyl from human SST2 receptor expressed in CHO cells; type: cell-based; summary of the method: as §1
[6] = target: Somatostatin receptor type 3 (Homo sapiens, UniProt P32745); assay: Displacement of [125I]iodotyrosyl from human SST3 receptor expressed in CHO cells; type: cell-based; summary of the method: as §1
[7] = target: Somatostatin receptor type 4 (Homo sapiens, UniProt P31391); assay: Displacement of [125I]iodotyrosyl from human SST4 receptor expressed in CHO cells; type: cell-based; summary of the method: as §1
Somatostatin receptor type 4, sequence (P31391 whole entry): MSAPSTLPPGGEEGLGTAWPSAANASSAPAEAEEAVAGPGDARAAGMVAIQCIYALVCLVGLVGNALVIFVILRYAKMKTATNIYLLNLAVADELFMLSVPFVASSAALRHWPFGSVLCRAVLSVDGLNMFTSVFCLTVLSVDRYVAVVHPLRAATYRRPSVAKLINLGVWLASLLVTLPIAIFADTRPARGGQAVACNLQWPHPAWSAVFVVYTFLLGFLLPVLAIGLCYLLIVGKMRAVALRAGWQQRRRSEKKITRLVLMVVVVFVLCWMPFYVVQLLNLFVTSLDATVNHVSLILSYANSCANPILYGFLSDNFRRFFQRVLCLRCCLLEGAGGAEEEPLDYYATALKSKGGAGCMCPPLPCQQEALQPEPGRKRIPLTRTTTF

Somatostatin receptor type 2, sequence (P30874 whole entry): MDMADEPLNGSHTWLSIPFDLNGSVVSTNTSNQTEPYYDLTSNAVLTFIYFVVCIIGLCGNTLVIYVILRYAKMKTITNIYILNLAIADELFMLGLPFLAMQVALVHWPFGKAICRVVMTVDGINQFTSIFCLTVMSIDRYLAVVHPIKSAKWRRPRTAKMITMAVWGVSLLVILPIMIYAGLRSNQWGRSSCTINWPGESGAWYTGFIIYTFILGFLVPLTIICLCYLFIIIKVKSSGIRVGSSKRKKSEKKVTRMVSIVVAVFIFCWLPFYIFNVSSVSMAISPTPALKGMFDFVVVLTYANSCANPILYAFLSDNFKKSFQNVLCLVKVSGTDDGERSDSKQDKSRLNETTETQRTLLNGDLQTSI
Somatostatin receptor type 1, sequence (P30872 whole entry): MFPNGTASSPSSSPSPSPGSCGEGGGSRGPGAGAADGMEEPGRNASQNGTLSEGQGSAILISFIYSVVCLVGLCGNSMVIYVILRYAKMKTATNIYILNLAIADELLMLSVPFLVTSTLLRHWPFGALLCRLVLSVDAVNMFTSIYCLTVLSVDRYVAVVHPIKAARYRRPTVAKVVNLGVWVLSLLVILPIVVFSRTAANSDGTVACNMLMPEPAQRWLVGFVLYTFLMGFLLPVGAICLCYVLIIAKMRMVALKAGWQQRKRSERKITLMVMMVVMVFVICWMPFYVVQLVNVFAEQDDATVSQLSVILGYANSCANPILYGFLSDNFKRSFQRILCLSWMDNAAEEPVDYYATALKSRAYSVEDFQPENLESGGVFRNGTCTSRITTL
Somatostatin receptor type 5, sequence (P35346 whole entry): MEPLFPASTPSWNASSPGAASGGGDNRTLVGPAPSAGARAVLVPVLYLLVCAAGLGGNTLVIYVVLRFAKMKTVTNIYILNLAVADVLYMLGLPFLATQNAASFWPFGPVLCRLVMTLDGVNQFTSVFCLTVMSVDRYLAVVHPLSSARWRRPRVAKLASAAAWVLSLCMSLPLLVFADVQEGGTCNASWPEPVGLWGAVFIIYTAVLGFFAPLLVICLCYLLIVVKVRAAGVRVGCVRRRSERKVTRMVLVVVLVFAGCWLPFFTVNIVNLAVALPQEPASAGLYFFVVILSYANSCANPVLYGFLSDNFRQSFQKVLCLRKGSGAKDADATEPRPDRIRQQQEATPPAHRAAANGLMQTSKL
T1 sequence (Q99705 whole entry): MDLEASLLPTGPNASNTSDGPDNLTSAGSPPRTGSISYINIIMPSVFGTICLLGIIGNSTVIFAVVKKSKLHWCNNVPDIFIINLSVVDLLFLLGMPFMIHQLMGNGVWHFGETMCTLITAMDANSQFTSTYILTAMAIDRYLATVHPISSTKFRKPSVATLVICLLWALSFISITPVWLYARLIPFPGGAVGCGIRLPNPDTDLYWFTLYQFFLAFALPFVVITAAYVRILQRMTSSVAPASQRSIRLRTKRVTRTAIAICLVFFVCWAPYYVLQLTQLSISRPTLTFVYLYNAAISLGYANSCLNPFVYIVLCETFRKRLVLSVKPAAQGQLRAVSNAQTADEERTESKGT
Somatostatin receptor type 3, sequence (P32745 whole entry): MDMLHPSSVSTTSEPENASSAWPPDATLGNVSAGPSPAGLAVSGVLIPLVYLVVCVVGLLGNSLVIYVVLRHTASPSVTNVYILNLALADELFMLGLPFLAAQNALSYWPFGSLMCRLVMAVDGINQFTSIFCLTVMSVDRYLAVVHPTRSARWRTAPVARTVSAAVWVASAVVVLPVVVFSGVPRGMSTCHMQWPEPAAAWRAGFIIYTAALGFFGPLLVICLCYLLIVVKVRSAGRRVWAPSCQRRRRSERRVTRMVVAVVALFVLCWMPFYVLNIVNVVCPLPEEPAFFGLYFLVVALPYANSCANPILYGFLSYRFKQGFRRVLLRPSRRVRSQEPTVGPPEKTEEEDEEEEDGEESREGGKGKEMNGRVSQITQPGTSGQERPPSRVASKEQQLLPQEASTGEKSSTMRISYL

SMILES: COC[C@H]1OC(OCCc2ccccc2)[C@H](NC(=O)CCCN=C(N)N)[C@@H](OCc2ccc(Cl)cc2)[C@@H]1O (some centres undefined)
Ki [1]: 3500 nM

SMILES: COC[C@H]1O[C@H](OCc2ccc(Cl)cc2)[C@H](NC(=O)CCCN=C(N)N)[C@@H](OCc2ccc(Cl)cc2)[C@@H]1O
IC50 [1]: 120 nM

SMILES: COC[C@H]1OC(OCCc2ccccc2)[C@H](NC(=O)CCN)C(OCc2ccc3ccccc3c2)[C@@H]1O (some centres undefined)
IC50 [3]: 160 nM

SMILES: COC[C@H]1O[C@@H](OCCc2ccccc2)[C@H](NC(=O)CCCN)[C@@H](OCc2ccc3ccccc3c2)[C@@H]1O
IC50 [4]: > 10000 nM
IC50 [3]: 180 nM
IC50 [5]: 3320 nM
IC50 [6]: 1320 nM
IC50 [7]: > 10000 nM

SMILES: COC[C@H]1O[C@H](OCc2ccc(Cl)cc2)[C@H](NC(=O)CCCN=C(N)N)[C@@H](OCc2ccc3ccccc3c2)[C@@H]1O
IC50 [1]: 450 nM

SMILES: COC[C@H]1O[C@@H](OCc2ccc3ccccc3c2)[C@H](NC(=O)CCN)[C@@H](OCc2ccc3ccccc3c2)[C@@H]1O
IC50 [4]: 2800 nM
IC50 [3]: 20 nM
IC50 [5]: 650 nM
IC50 [6]: 380 nM
IC50 [7]: 4000 nM

SMILES: COC[C@H]1OC(OCc2ccc(Cl)cc2)[C@H](NC(=O)CCCN=C(N)N)[C@@H](OCc2ccc(Cl)cc2)[C@@H]1O (some centres undefined)
Ki [1]: 1200 nM

SMILES: COC[C@H]1OC(OCc2ccc3ccccc3c2)[C@H](NC(=O)CN=C(N)N)[C@@H](OCc2ccc(Cl)cc2)[C@@H]1O (some centres undefined)
Ki [1]: 6600 nM

SMILES: COC[C@H]1O[C@H](OCc2ccc3ccccc3c2)[C@H](NC(=O)CCCN)[C@H](OCc2ccc(Cl)cc2)[C@@H]1O
IC50 [4]: > 10000 nM
IC50 [3]: 70 nM
IC50 [5]: > 10000 nM
IC50 [6]: 500 nM
IC50 [7]: > 10000 nM

SMILES: CS[C@@H]1O[C@H](COCc2ccc(Cl)cc2)[C@@H](O)[C@@H](OCc2ccc3ccccc3c2)[C@H]1NC(=O)CCN
IC50 [4]: 9590 nM
IC50 [3]: 6000 nM
IC50 [5]: 980 nM
IC50 [6]: 6330 nM
IC50 [7]: 430 nM

SMILES: CS[C@@H]1O[C@H](COCc2ccc(Cl)cc2)[C@@H](O)[C@@H](OCc2ccc3ccccc3c2)[C@H]1NC(=O)CCCN=C(N)N
IC50 [7]: 720 nM

SMILES: CS[C@@H]1O[C@H](COCc2ccccc2)[C@@H](O)[C@@H](OCc2ccc3ccccc3c2)[C@H]1NC(=O)CCN
IC50 [7]: 660 nM

SMILES: CS[C@@H]1O[C@H](COCc2ccc3ccccc3c2)[C@@H](O)[C@@H](OCc2ccc3ccccc3c2)[C@H]1NC(=O)CCN
IC50 [7]: 440 nM

SMILES: COC[C@H]1O[C@@H](OCc2ccc3ccccc3c2)[C@H](NC(=O)CCCN=C(N)N)[C@@H](OCc2ccc(Cl)cc2)[C@@H]1O
IC50 [1]: 1750 nM

SMILES: COC[C@H]1O[C@@H](OCc2ccc(Cl)cc2)[C@H](NC(=O)CCCN=C(N)N)[C@@H](OCc2ccc(Cl)cc2)[C@@H]1O
IC50 [1]: 1660 nM

SMILES: COC[C@H]1OC(OCc2ccc3ccccc3c2)[C@H](NC(=O)CCCN=C(N)N)[C@@H](OCc2ccc(Cl)cc2)[C@@H]1O (some centres undefined)
Ki [1]: 1800 nM

SMILES: COC[C@H]1O[C@H](OCc2ccc3ccccc3c2)[C@H](NC(=O)CCCN=C(N)N)[C@@H](OCc2ccc(Cl)cc2)[C@@H]1O
IC50 [1]: 920 nM

More lines, now with the values ahead:

IC50 [2]: > 3000 nM
SMILES: COC[C@H]1O[C@@H](OCc2ccc(Cl)cc2)[C@H](NC(=O)CCCN=C(N)N)[C@@H](OCc2ccc3ccccc3c2)[C@@H]1O

IC50 [7]: 180 nM
SMILES: CS[C@@H]1O[C@H](COCc2ccccc2)[C@@H](O)[C@@H](OCc2ccc3ccccc3c2)[C@H]1NC(=O)CCN=C(N)N

IC50 [4]: > 10000 nM
IC50 [3]: 50 nM
IC50 [5]: > 10000 nM
IC50 [7]: > 10000 nM
SMILES: COC[C@H]1O[C@@H](OCc2ccc3ccccc3c2)[C@H](NC(=O)CCCN)[C@@H](OCc2ccc(Cl)cc2)[C@@H]1O

IC50 [1]: 540 nM
SMILES: COC[C@H]1O[C@H](OCCc2ccccc2)[C@H](NC(=O)CCCN=C(N)N)[C@@H](OCc2ccc(Cl)cc2)[C@@H]1O

Ki [1]: 5100 nM
SMILES: COC[C@H]1OC(OCc2ccc3ccccc3c2)[C@H](NC(=O)CCCN=C(N)N)[C@@H](OCc2ccc3ccccc3c2)[C@@H]1O (some centres undefined)

Ki [1]: 2600 nM
SMILES: COC[C@H]1OC(OCc2ccc(Cl)cc2)[C@H](NC(=O)CCCN=C(N)N)[C@@H](OCc2ccc3ccccc3c2)[C@@H]1O (some centres undefined)

IC50 [4]: > 10000 nM
IC50 [3]: 200 nM
IC50 [5]: 6100 nM
IC50 [6]: 8400 nM
IC50 [7]: > 10000 nM
SMILES: COC[C@H]1O[C@H](OCCc2ccccc2)[C@H](NC(=O)CCCN)[C@H](OCc2ccc3ccccc3c2)[C@@H]1O

Ki [1]: 6300 nM
SMILES: COC[C@H]1OC(OCc2ccc3ccccc3c2)[C@H](NC(=O)CCN=C(N)N)[C@@H](OCc2ccc3ccccc3c2)[C@@H]1O (some centres undefined)

IC50 [1]: 1160 nM
SMILES: COC[C@H]1O[C@H](OCc2ccc3ccccc3c2)[C@H](NC(=O)CCCN=C(N)N)[C@@H](OCc2ccc3ccccc3c2)[C@@H]1O
